The half-life is the time in which the quantity being followed falls by half. In general, IC50 refers to the concentration that inhibits the measured activity by half. The term inhibition denotes the change of the read-out against control, counted positive when it falls. One may read the GI50 as the concentration at which growth is held to half of that of the control. In general, clearance refers to a measure of how efficiently the substance is removed, as volume per time. A high value points to a high capacity for elimination.

Data set [1] can be described thus: Half life in CD1 mouse at 5 mg/kg, iv. Format: ADME, organism-based. The following applies: in vivo.
For data set [2], the target named is Platelet-derived growth factor receptor alpha (Homo sapiens, UniProt P16234). As to the kind of experiment: Inhibition of human recombinant PDGFRalpha expressed in sf21 cells using Poly(Glu:Tyr) as substrate in presence of [gamma32P]ATP.
Sequence of Platelet-derived growth factor receptor alpha (P16234 whole entry): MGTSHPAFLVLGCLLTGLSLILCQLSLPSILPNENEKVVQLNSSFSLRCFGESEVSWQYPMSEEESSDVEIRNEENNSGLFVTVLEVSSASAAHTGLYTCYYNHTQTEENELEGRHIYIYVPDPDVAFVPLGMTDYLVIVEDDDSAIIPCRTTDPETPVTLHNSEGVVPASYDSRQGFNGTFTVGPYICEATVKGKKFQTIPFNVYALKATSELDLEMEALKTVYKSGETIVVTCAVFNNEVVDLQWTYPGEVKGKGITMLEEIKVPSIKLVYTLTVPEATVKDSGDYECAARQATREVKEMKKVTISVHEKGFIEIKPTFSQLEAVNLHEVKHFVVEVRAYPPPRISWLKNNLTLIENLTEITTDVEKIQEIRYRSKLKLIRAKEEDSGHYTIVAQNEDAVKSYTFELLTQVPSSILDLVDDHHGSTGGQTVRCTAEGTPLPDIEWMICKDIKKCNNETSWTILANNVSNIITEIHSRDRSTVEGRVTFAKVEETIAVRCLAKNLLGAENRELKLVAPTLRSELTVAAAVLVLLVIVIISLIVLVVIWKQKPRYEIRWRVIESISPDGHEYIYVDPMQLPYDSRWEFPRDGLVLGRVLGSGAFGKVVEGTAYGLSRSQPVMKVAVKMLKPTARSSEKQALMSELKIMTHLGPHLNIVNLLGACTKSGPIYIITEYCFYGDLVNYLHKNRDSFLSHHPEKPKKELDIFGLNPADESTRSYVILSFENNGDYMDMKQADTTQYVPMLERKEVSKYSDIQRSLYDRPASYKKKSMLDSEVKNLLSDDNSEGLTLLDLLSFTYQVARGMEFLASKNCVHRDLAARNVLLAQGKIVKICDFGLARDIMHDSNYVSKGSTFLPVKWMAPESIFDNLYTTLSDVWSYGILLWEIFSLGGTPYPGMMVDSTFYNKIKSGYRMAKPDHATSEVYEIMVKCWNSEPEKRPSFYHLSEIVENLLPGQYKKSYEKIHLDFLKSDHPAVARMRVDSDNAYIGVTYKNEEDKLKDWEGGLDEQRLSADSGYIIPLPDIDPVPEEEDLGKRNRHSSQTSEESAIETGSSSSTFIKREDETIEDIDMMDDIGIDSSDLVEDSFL
The next data set concerns the target Cytochrome P450 3A4 (Homo sapiens, UniProt P08684). As to the kind of experiment: Inhibition of CYP3A4 (unknown origin). The format is ADME.
For data set [3], the target named is MAP kinase-interacting serine/threonine-protein kinase 2 (Homo sapiens, UniProt Q9HBH9). As to the kind of experiment: Inhibition of N-terminal GST-tagged MNK2 kinase domain (72 to 385 residues) (unknown origin) expressed in Escherichia coli BL21(DE3) cells using JH3 peptide substrate preincubated for 10 mins followed by substrate addition measured after 60 mins by mobility shift assay.
Sequence of MAP kinase-interacting serine/threonine-protein kinase 2 (Q9HBH9 whole entry, the tested form may be a part): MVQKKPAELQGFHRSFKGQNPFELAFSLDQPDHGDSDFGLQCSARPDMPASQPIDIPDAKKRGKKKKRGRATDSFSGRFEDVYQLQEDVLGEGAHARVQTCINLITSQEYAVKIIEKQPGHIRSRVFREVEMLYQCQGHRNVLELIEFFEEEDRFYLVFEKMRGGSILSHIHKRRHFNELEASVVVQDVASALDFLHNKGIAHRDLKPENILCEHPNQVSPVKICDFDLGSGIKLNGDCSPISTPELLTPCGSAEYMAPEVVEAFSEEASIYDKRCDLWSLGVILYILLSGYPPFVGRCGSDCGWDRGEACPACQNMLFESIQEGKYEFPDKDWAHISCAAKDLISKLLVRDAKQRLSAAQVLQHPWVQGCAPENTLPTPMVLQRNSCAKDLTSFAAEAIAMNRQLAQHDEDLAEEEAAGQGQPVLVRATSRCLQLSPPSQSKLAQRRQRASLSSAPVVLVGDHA

Data set [4] has as its target T1, Vascular endothelial growth factor receptor 2 (Homo sapiens, UniProt P35968). As to the kind of experiment: Inhibition of human recombinant VEGFR2 expressed in sf21 cells at 1 uM using Poly(Glu:Tyr) as substrate in presence of [gamma32P]ATP.
Data set [5] has as its target T1, Vascular endothelial growth factor receptor 2. As to the kind of experiment: Inhibition of human recombinant VEGFR2 expressed in sf21 cells using Poly(Glu:Tyr) as substrate in presence of [gamma32P]ATP.
In data set [6] the test system is Mus musculus. The data set is described as follows: Toxicity in NOD-SCID mouse xenografted with human K562 cells over expressing eIF4E assessed as body weight loss at 100 to 200 mg/kg, po qd administered through oral gavage for 14 days. The format is organism-based. The following applies: in vivo, 336 h. (Xenograft models place foreign cells or tissue in a host animal.)

Data set [7] is described as follows: Antiproliferative activity against human KCL22 cells after 48 hrs by Cell-Titer-Glo luminescent cell viability assay. The format is functional. The following applies: KCL-22, 48 h.
In data set [8] the target is Proto-oncogene tyrosine-protein kinase receptor Ret (Homo sapiens, UniProt P07949). As to the kind of experiment: Inhibition of human recombinant RET expressed in sf21 cells using Poly(Glu:Tyr) as substrate in presence of [gamma32P]ATP.
Sequence of Proto-oncogene tyrosine-protein kinase receptor Ret (P07949 whole entry): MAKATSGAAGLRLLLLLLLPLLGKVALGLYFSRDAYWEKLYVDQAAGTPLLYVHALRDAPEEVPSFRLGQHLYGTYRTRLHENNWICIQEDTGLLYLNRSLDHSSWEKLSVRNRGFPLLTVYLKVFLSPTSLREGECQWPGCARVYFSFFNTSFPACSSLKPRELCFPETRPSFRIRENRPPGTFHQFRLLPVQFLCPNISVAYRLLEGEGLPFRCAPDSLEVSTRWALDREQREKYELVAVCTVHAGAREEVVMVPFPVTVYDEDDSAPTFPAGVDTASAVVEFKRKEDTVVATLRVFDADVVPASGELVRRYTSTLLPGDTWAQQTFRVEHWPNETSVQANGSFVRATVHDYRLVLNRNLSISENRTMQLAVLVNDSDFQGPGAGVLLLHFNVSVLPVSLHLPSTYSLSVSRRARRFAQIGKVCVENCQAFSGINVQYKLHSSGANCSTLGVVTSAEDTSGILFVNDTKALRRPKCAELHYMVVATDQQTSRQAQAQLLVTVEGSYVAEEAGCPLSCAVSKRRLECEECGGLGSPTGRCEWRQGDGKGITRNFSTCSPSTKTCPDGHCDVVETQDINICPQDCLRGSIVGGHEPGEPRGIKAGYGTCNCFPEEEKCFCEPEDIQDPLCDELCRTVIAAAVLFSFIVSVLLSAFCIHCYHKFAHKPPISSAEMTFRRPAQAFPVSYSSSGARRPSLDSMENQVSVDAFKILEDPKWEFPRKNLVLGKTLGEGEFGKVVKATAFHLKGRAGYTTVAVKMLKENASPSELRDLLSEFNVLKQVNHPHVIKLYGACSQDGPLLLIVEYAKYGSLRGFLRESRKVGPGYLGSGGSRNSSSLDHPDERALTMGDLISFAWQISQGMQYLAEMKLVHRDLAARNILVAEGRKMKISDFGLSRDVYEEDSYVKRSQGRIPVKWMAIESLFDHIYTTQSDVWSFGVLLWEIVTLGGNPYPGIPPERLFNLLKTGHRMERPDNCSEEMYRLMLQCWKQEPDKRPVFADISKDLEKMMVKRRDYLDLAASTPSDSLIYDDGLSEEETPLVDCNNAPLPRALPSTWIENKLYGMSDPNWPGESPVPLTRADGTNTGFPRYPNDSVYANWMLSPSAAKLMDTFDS
Data set [9] is described as follows: Clearance in CD1 mouse at 5 mg/kg, iv. The format is ADME, organism-based. Particulars: in vivo.
Data set [10] has as its target Fibroblast growth factor receptor 2 (Homo sapiens, UniProt P21802). The data set is described as follows: Inhibition of human recombinant FGFR2 expressed in sf21 cells at 1 uM using Poly(Glu:Tyr) as substrate in presence of [gamma32P]ATP.
Data set [11] deals with Platelet-derived growth factor receptor beta (Homo sapiens, UniProt P09619). The data set is described as follows: Inhibition of human recombinant PDGFRbeta expressed in sf21 cells at 1 uM using Poly(Glu:Tyr) as substrate in presence of [gamma32P]ATP.
The target of data set [12] is T2, Receptor-type tyrosine-protein kinase FLT3 (Homo sapiens, UniProt P36888).
T2 sequence (P36888 whole entry): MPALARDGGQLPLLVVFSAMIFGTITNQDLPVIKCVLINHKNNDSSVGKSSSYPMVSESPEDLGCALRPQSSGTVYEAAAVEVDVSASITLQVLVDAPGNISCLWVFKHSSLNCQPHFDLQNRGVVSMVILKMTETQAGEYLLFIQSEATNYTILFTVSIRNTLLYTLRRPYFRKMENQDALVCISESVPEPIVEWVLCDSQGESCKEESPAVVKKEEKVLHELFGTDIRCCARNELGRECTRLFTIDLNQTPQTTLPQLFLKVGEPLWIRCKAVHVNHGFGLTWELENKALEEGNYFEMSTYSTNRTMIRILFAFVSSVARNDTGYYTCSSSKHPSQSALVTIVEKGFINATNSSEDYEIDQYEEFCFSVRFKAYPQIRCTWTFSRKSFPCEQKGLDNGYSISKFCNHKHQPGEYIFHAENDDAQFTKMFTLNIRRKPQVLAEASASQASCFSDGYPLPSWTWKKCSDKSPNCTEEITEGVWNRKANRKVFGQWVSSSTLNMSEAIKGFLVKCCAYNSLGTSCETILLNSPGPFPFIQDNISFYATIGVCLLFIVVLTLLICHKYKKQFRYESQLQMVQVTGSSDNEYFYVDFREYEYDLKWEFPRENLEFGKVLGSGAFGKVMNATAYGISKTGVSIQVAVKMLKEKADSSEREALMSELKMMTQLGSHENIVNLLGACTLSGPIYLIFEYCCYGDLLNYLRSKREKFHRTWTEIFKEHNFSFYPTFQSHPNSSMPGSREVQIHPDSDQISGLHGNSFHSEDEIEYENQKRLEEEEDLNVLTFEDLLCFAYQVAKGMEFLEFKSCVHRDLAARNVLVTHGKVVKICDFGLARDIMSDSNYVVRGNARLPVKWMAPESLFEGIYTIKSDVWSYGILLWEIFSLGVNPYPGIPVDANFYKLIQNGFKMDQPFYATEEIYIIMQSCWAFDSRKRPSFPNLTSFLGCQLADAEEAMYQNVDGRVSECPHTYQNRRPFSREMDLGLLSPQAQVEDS
The data set is described as follows: Inhibition of human recombinant FLT3 expressed in sf21 cells using Poly(Glu:Tyr) as substrate in presence of [gamma32P]ATP.

Data set [13] deals with MAP kinase-interacting serine/threonine-protein kinase 1/2 (Homo sapiens, UniProt Q9HBH9+Q9BUB5). The data set is described as follows: Inhibition of MNK1/MNK2 in human HeLa cells assessed as reduction in phosphorylation of eIF4E at Ser209 after 2 hrs by AlphaScreen SureFire assay. The format is cell-based. The method, boiled down: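 HeLa cells were grown in DMEM with 10% FBS and penicillin/streptomycin, seeded at 30,000 per well and left 24 h. They were then exposed to serially diluted compound in serum-free DMEM for 2 h at 37 °C and lysed with shaking for 20 min. Phospho-eIF4E Ser209 was read by AlphaScreen SureFire with 2 h acceptor and 2 h donor steps at room temperature. Dose response was run in triplicate.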
On the technique in general: Bead proximity is the source of the signal in Alpha formats.

Data set [14] in a line: Clearance in CD1 mouse at 10 mg/kg, iv. Format: ADME, organism-based. Particulars: in vivo.
Data set [15] is described as follows: Half life in CD1 mouse at 10 mg/kg, iv. Particulars: in vivo. Format: ADME, organism-based.
The test system of data set [16] is Mus musculus. As to the kind of experiment: Toxicity in NOD-SCID mouse xenografted with human K562 cells over expressing eIF4E assessed as body weight loss at 100 mg/kg, po qd administered through oral gavage for 14 days. Format: organism-based. Particulars: in vivo, 336 h.

T1 sequence (P35968 whole entry): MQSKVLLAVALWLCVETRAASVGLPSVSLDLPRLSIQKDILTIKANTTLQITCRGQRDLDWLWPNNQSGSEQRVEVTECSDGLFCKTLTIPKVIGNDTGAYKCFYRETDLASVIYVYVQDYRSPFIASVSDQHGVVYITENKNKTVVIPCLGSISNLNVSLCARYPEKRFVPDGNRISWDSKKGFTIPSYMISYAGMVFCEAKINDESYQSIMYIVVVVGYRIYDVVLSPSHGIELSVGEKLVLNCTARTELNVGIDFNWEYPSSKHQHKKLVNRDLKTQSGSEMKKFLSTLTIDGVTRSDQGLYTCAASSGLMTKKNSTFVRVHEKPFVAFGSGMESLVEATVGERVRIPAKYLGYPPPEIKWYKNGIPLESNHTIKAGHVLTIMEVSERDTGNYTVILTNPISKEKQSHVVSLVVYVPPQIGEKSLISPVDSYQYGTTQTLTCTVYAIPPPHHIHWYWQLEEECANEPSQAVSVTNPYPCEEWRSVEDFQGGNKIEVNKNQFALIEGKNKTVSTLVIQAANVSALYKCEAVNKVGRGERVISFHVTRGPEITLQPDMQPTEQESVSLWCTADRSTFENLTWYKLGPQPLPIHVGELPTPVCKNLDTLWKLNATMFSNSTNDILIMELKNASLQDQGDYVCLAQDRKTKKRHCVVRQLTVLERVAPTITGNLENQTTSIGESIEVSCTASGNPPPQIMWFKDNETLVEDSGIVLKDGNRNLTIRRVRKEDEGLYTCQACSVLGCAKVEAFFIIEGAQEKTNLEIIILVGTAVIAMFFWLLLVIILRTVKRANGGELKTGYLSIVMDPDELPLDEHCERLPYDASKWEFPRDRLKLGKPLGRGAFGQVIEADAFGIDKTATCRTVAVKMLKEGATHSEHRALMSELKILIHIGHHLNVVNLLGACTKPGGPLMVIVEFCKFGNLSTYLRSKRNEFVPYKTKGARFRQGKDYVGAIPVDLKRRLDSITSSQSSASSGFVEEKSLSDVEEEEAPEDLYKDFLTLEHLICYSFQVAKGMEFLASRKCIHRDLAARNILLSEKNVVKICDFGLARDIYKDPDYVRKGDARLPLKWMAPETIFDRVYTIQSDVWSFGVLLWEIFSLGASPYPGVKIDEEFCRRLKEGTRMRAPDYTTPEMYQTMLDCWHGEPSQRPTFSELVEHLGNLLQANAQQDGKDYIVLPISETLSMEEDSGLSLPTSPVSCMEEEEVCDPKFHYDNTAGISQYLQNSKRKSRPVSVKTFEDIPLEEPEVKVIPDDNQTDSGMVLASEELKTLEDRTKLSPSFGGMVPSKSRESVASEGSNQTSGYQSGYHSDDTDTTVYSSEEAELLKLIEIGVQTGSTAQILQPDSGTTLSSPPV
Sequence of Cytochrome P450 3A4 (P08684 whole entry, the tested form may be a part): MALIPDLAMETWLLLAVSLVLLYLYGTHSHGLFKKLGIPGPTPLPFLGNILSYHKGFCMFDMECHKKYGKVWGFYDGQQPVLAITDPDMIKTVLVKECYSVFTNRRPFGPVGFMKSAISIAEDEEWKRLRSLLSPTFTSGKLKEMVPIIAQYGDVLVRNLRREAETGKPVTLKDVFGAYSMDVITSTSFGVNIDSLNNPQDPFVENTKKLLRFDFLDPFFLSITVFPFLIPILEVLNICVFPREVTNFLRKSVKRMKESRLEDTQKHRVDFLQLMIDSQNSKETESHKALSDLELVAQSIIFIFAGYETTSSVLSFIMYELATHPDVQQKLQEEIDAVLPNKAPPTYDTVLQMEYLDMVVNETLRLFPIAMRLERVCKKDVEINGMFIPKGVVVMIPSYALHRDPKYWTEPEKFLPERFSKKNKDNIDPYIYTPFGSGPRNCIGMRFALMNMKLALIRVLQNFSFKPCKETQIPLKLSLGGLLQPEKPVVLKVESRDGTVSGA

As for `CCN1CCN(Cc2ccc(NC(=O)CNc3ccc(-c4ccc(NC(=O)C5CC5)nc4)cc3)cc2C(F)(F)F)CC1`, in data set [1], the half-life was 2.14 h. Further, the half-inhibitory concentration (IC50) in data set [2] was 672 nM; against Cytochrome P450 3A4 it was greater than 30000 nM; in data set [3], 16 nM; in data set [5] it was 24 nM; in data set [8], 7 nM; in data set [12], 20 nM. In addition, the IC50 in [13] worked out at 180 nM. The inhibition in data set [4], in data set [10] and in data set [11] was greater than 99% each time. The Activity entry in the data set with Mus musculus [6] is listed as “Non-toxic”. Besides, growth in data set [7] was halved (GI50) at 50 nM. The clearance in data set [9] is 45 mL/min/kg.
Regarding `CN1CCN(Cc2ccc(NC(=O)CNc3ccc(-c4ccc(NC(=O)C5CC5)nc4)cc3F)cc2C(F)(F)F)CC1`, the half-maximal inhibitory concentration (IC50) was 1280 nM in data set [2]; greater than 30000 nM at Cytochrome P450 3A4; 10 nM in data set [3]; 21 nM in data set [5]; 1 nM in [8]; 20 nM in data set [12]. The IC50 in data set [13] was found to be 280 nM. This compound had a clearance in [14] of 50 mL/min/kg. The inhibition in data set [4], in data set [10] and in [11] was greater than 99% throughout. Moreover, the GI50 in data set [7] worked out at 13 nM. For the same compound, the half-life in data set [15] is 2.2 h. The Activity entry with Mus musculus [16] is recorded as “Non-toxic”.

The record behind these values is ChEMBL document CHEMBL3804768, “Structure-Activity Relationship Studies of Mitogen Activated Protein Kinase Interacting Kinase (MNK) 1 and 2 and BCR-ABL1 Inhibitors Targeting Chronic Myeloid Leukemic Cells” (J Med Chem, 2016).
